Rows were chosen to be rich in hits. Some 4.9% of all compounds tested hit in one or more screens of this group.
NF-kB expr up – compounds increasing NF-kB expression in human neuronal cells; NF-kB reporter expression; stronger effect = higher value; 190,000 compounds, 1.6% hits; AID 1239; fold change at 12.5 µM; in the data active means fold change above about 3.3
STAT3 activator – increases IL-6 driven STAT3 reporter signal. U3A cells, IL-6 STAT3-luciferase reporter, luminescence; 100% = signal with IL-6 EC80 alone. activation (% of control), % at 5.6 µM. 190,000 compounds, 0.91% hits. AID 871;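 active means activation above the screen-wide mean of compound activation plus 3 SD, cut at about 130% in these data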;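 further: 0% = background luminescence of wells with medium and substrate only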
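Material: human STAT1-deficient U3A cells with stable STAT3-luciferase reporter / Probe or stimulus: IL-6 stimulus at 33 ng/mL final / Schedule: 1 h compound pre-exposure, 6 h IL-6 stimulation, 37 °C / Technique: luminescence / Read-out basis: percent of IL-6-only median luminescence / Control set: IL-6-only high control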
STAT1 act – increases IFN-gamma driven STAT1 reporter signal; NIH 3T3 STAT1-luciferase reporter, luminescence; 100% = IFN-gamma alone, no compound; activation (% of control), % at 5.5 µM; 200,000 compounds, 2.6% hits; AID 932;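 active means activation above the screen-wide mean activation plus 3 SD, cut at about 130% in these data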;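 further: raw ratio to IFN-gamma control signal so 100% means no change and 0% no light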
STAT3 inh – STAT3 signaling inhibition; U3A cells, IL-6 STAT3-luciferase reporter, luminescence; host cell line lacks STAT1; inhibition, % at 5.5 µM; 190,000 compounds, 0.89% hits;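 active means inhibition above the mean inhibition across all screened compounds plus 3 SD, cut at about 44% in these data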;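 further: 0% = DMSO only wells and 100% = 100 µM nifuroxazide control wells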
APP 5'UTR act – APP 5'UTR luciferase reporter activation. 190,000 compounds, 1% hits. SH-SY5Y APP 5'UTR luciferase reporter, luminescence; zero percent = DMSO vehicle wells. activation, % at 2 µM;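 active means activation above a set limit, based on mean plus 3 SD of controls, cut at about 140% in these data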
STAT1 blocker – reduces IFN-gamma driven STAT1 reporter signal | inhibition, % at 5.5 µM | NIH 3T3 STAT1-luciferase reporter, luminescence | 200,000 compounds, 0.35% hits;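 active means inhibition above a set limit, the mean inhibition across all tested compounds plus 3 SD, cut at about 34% in these data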;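 further: 0% = IFN-gamma with DMSO and 100% = IFN-gamma with 300 µM nifuroxazide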
An asterisk follows results filed as active; . = no result shown.

SMILES	NF-kB expr up	STAT3 activator	STAT1 act	STAT3 inh	APP 5'UTR act	STAT1 blocker
COc1cc(C2=NOC(C(=O)NCc3ccc(F)cc3)C2)cc(OC)c1OC (configuration not stated)	2.5	113	98	-13	-95	2
Cc1cccn2cc(-c3cccc(NC(=O)c4cccs4)c3)nc12	1.1	99	131*	7	31	-33
S=C1NC(c2cccs2)=CC(c2ccc(Br)cc2)N1 (configuration not stated)	4*	115	94	-13	12	7
Cc1ccc(S(=O)(=O)NCc2ccc(C(=O)NCCN(Cc3ccccc3)C(C)C)cc2)cc1	0.78	104	81	-3	-11	19
CCOC(=O)N1CCN(C(=O)c2ccc3c(=O)n(Cc4ccccc4)c(=S)[nH]c3c2)CC1	0.9	104	106	-1	0	-6
CC(C)(OC1OC(CO)C(O)C(O)C1O)[C@H]1Oc2ccc3ccc(=O)oc3c2[C@H]1O (some centres not stated)	1	97	102	0	17	-2
COc1ccc(C2=NOC(C(=O)NCc3ccc(F)cc3)C2)cc1OC (configuration not stated)	2.1	134*	104	-36	-96	-5
CCCCN(C(=O)c1cccc2c(=O)c(C)c(-c3ccccc3)oc12)c1ccccc1	1.1	106	102	-7	18	-2
C=CCNc1ncnc2c1cnn2-c1ccc(C)cc1C	1.1	106	105	-7	21	-5
COc1cc(/C=N/NC(=O)c2ccoc2C)ccc1O	2.4	88	138*	13	72	-42
CC1CCC/C(=N/Nc2nc3ccccc3s2)C1 (configuration not stated)	1.3	100	138*	6	140*	-43
O=C(CCC1CCCN(C(=O)Cn2cnnn2)C1)NCc1ccccc1F (configuration not stated)	1.1	104	97	8	18	2
CCOC(=O)Cc1ccc(NC(=O)c2ccc(C(C)(C)C)cc2)cc1	0.36	20	67	96*	-71	38*
CN(C)/C=N/C(=S)Nc1ccc(Br)cc1F	2.2	104	130*	-4	6	-35
CN=c1scc(-c2cccs2)n1/N=C/c1ccc(O)c(O)c1O	5*	64	58	45*	-21	47*
Fc1ccc(NCc2cn3ccccc3n2)cc1	2.2	93	135*	12	36	-38
COC(=O)c1ccc(NC(=O)Cc2ccccc2)cc1	2.1	93	132*	12	38	-35
O=[N+]([O-])c1ccccc1CN1CCN(Cc2c[nH]c3ccccc23)CC1	1.4	135*	83	-33	-24	17
COc1ccc(Cc2nnc(NC(=O)c3cccs3)s2)cc1OC	0.98	110	107	-3	-4	-8
COC(=O)c1ccc(CNC(=O)COC(=O)C2CC3C=CC2C3)cc1 (configuration not stated)	1.1	101	104	5	-9	-6
Cc1ccc(S(=O)(=O)NCCCCCC(=O)Nc2cccc(C)c2)cc1	0.98	103	100	1	18	0
CCN=C1NN=C(c2cc(C)n(CCc3ccccc3)c2C)CS1	0.93	104	108	-4	-6	-9
S=C(NC1CCCCC1)N1CCN(Cc2ccccc2Cl)CC1	0.83	98	99	7	11	-1
CC(C)(C)c1ccc(C(=O)Nc2ccccc2Cl)cc1	4.8*	74	115	34	201*	-16
O=C(N/N=C/c1sc(=O)n(-c2ccccc2)c1Cl)c1ccccc1	1	91	147*	11	89	-53
SMILES	NF-kB expr up	STAT3 activator	STAT1 act	STAT3 inh	APP 5'UTR act	STAT1 blocker
c1ccc(-c2nc(-c3cccnc3)n[nH]2)cc1	1.4	90	121	14	17	-23
COC(=O)c1ccc(-c2ccc(/C=N/N3C(=O)C4C5C=CC(C6CC56)C4C3=O)o2)cc1 (configuration not stated)	1.4	105	138*	-4	36	-42
COC(=O)c1cc(-c2ccc(OC)c(OC)c2)n[nH]1	0.81	102	99	-4	-13	1
CCCc1cc(C(=O)O)c2ccccc2n1	1.1	95	100	3	-6	0
COc1ccccc1C(=O)O/N=C(\N)c1ccc(Cl)cc1	5.4*	132	140*	-32	70	-44
COc1ccccc1Nc1ncc(-c2cccs2)s1	5.1*	156*	136*	-61	9	-40
OC1(c2cccc(C(F)(F)F)c2)CCN(c2ncnc3c2[nH]c2ccccc23)CC1	0.35	119	75	-15	18	27
CC(=O)c1cnc(Nc2ccccc2)s1	1.4	96	107	6	11	-7
COc1cc(/C=N/Nc2ccccc2[N+](=O)[O-])ccc1OC(=O)c1ccccc1F	1.7	111	107	-10	193*	-8
Cn1c2ccccc2c2cc(C(=O)NNC(=O)CCl)sc21	2	137*	133*	-25	7	-37
CCOc1cc(CNc2ccc(N3CCCCC3)cc2)cc(Br)c1OCC(=O)NC(C)(C)C	0.91	94	89	10	9	12
CCCCN1C(=O)C(=O)N(CC(=O)Nc2cc(OCC)c(N3CCOCC3)cc2OCC)C1=O	.	101	106	4	-8	-9
COc1ccc(C(=O)Nc2ccc(N3CCCC3)cc2)cc1	1.6	89	101	18	20	-1
CCc1cc(C(=O)NNC(=S)NCc2ccccc2)cs1	1.1	101	103	3	9	-3
Cc1cc(C(=O)NCCC2=CCCCC2)ccc1[N+](=O)[O-]	3	99	133*	4	57	-38
COC(=O)c1ccc(-c2nc(-c3cccs3)no2)cc1	1	30	53	91*	136*	52*
CCc1ccc(C(=O)Nc2cc(C)ccc2F)s1	1.9	106	132*	-8	40	-34
C=CCOc1c(Br)cc(CNc2ccc(NC(=O)C(C)C)c(OC)c2)cc1OCC	1.2	118	94	-24	-17	7
Cc1cccc(NC(=O)/C=C/c2ccc(Cl)cc2)n1	1.2	71	139*	36	182*	-44
Cc1csc(SCC(=O)Nc2ccc3c(c2)OCCO3)n1	1.6	93	132*	13	37	-39
CC(=O)Nc1ccc(NCN2C(=O)[C@@H]3[C@H]4CC[C@H](C4)[C@@H]3C2=O)cc1	1	100	107	0	10	-8
N#Cc1ccc(N/N=C/c2ccccc2)c([N+](=O)[O-])c1	1.2	84	100	24	-32	0

Source: PubChem (several laboratories)
